PolyA inh = blocks polyadenylation in yeast reporter cells | S. cerevisiae SKY197-pL101 polyadenylation reporter, beta-gal luminescence; efflux-impaired pdr1/pdr3 knockout yeast; score 100 = 6 SD above DMSO | activity score, % at 12 µM | actives 0.02% (n = 300,000) | AID 1875;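 active = lowest replicate activity score at least 50, where 100 means six control SD above control mean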;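 also: yeast exposed to compound for 9 h at 30 °C; higher score means more reporter readthrough which indicates perturbed polyadenylation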
GSK3 alpha inh = human GSK-3 alpha kinase inhibition | P49840 | actives 0.1% (n = 320,000) | ADP-Glo luminescence, 60 min | AID 2650 | inhibition, % at 10 µM;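 active = more than half of replicates show inhibition above 20%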;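 also: GST-tagged GSK-3 alpha with peptide substrate and 25 µM ATP; 0% = DMSO neutral wells and 100% = GW8510 positive control wells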
Target sequence (P49840 whole entry, looked up): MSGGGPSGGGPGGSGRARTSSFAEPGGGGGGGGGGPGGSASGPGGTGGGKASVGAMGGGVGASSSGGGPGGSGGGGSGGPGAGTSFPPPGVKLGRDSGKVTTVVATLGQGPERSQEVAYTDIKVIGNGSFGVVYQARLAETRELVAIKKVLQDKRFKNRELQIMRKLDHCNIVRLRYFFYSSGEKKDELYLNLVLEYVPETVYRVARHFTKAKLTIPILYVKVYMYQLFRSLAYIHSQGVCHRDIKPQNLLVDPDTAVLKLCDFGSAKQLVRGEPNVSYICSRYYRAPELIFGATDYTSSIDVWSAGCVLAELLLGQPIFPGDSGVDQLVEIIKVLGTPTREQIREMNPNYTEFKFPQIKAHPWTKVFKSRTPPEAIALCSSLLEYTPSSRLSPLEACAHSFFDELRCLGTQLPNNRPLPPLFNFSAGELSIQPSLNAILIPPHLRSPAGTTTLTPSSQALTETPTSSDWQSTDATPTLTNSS
AI-2 QS modul = Vibrio harveyi AI-2 quorum sensing modulation; Vibrio harveyi JMH597 AI-2 luminescence/OD600 ratio, 9 h; hits give low values; strain lacks LuxN and CqsS sensors; 0 = neutral-control median; activity change, % at 7.5 µM; actives 0.4% (n = 300,000); AID 2094; in the data active = activity change below about -75%, passing the limit was not always enough;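 also: luminescence divided by OD600 gain over 9 h not by final OD600 alone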
GSK3B inh = inhibitors of human GSK3beta kinase. GST-GSK3beta kinase, ADP-Glo luminescence, 60 min; hits give low values. activity score (negative = inhibition), % at 10 µM. actives 0.038% (n = 300,000). AID 2097;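 active = more than half of replicate wells score below -50%, meaning over 50% inhibition versus plate controls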;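 also: 0% = median DMSO wells and -100% = median GW8510 positive control wells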
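Test system: GST-tagged human GSK3beta kinase, cell-free; evaluation: activity score scaled between in-plate DMSO and GW8510 controls; measured by: ADP-Glo luminescence; incubation: 60 min reaction, RT; benchmarks: DMSO and 20 µM GW8510; reagent: peptide substrate plus 25 µM ATP (final); medium: Tris/MgCl2 kinase buffer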
STK33 kinase inh = human STK33 kinase inhibition; Q9BYT3; purified STK33, MBP phosphorylation, ADP-Glo luminescence; inhibition, % at 10 µM; actives 0.073% (n = 320,000); AID 2661;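 active = inhibition at or above 25%, using the most active replicate where run in duplicate; inactive = inhibition below 25%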
Yeast superoxide = yeast age-related superoxide inhibition as caloric restriction mimetic; S. cerevisiae aged cells, superoxide DHE fluorescence; hits give low values; AID 2690; superoxide response (% of plate mean), % at 10 µM; actives 0.18% (n = 330,000);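 active = superoxide response under a set limit, about three screen SD below normal, cut at about 65% in these data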;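 also: yeast aged for seven days with compound at 30 °C before DHE staining; 100% = average MFI of all compound-treated wells on the plate with controls excluded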
The depositor's hits bear a star; u = inconclusive; x = no result given. A selection: hits, their analogues and other compounds. The true share with any hit is near 0.72%.

SMILES	PolyA inh	GSK3 alpha inh	AI-2 QS modul	GSK3B inh	STK33 kinase inh	Yeast superoxide
CNc1ccccc1C(C)(C)c1cc(-c2ccc(F)cc2)no1	-1	-2	23	1	-2	101
CCCN(CCC)CC(O)CN1C(=O)NC(C)(C)C1=O (stereo not given)	15	0	5	1	0	101
COc1ccc(Oc2coc3cc(O)ccc3c2=O)cc1	2	1	-94*	-20	1	94
CCOC(=O)c1cnc(-c2ccccc2)nc1C(F)(F)F	16	-1	6	1	0	108
COc1ccc2no[n+]([O-])c2c1	73*	-5	13	1	-2	107
COc1cc(NC(=O)c2cc3c(=O)n(C)c4ccccc4c3n2C)cc(OC)c1OC	3	x	19	3	2	111
COc1cccc(/C=C2/Sc3ccc(C(=O)NCCCN4CCCC4)cc3NC2=O)c1	-5	84*	6	-83*	11	90
S=C(CN1CCCC1=S)NCCc1ccccc1	-8	-2	27	-1	-8	83
CN(C)c1ccc(/C=N/NC(=O)CCc2nc3ccccc3[nH]2)cc1	-1	-2	11	-2	0	92
CCN1C=CC(=C2C(=O)c3ccccc3C2=O)C=C1	19	3	24	-5	28*	96
CCCCCNC(=O)C(=O)C1C(=O)Nc2ccccc21 (stereo not given)	6	-1	19	3	-1	56*
CC(C)(C)C1=NN=C2c3ccccc3C(=O)C21 (stereo not given)	-25	10	20	-3	30*	116
O=c1c2ccccc2nc(-c2ccc([N+](=O)[O-])cc2)n1O	u	0	80	-1	0	77
C/C(=N\Nc1nc2ccccc2[nH]1)c1ccccn1	-11	3	-87*	0	13	121
COc1ccc(NC2CCCN(C(=O)CCc3ccncc3)C2)cc1OC (stereo not given)	18	5	6	5	1	104
ClC(Cl)c1nnc(-c2ccccc2)c(-c2c[nH]c3ccccc23)n1	-34	-5	-77*	-1	-1	107
O=C1C=CC(O)(c2cc(=O)c3c(O)cc(O)cc3o2)C=C1	22	26	24	-1	38*	92
Cc1cc(C)cc(N2C(=O)CSC2c2ccccn2)c1 (stereo not given)	-2	-2	27	4	-1	96
COc1ccc(/C=C/C(=O)NC(=S)NNC(=O)Cc2cccs2)cc1	-6	x	27	0	-1	58*
Cc1ccc(CSc2ccc(-c3ccco3)nn2)cc1	-8	-5	-86*	-6	0	93
Cc1[nH][nH]c(=O)c1N=Nc1ccc(S(N)(=O)=O)cc1	-9	59*	-1	-22	3	105
Cc1cccc(CSc2nnc(-c3ccco3)n2C)c1	0	1	-21	3	-1	90
COc1ccc(Cc2nc(-c3ccc(Br)cc3)no2)cc1	x	x	-76*	x	x	95
COc1ccc(CCNC(=O)c2cc3c(=O)n(C)c4ccccc4c3n2C)c(OC)c1	-2	-1	1	1	-2	61*
C1CCN(Cc2nnnn2CC2CCCO2)CC1 (stereo not given)	-2	0	4	2	-1	91
SMILES	PolyA inh	GSK3 alpha inh	AI-2 QS modul	GSK3B inh	STK33 kinase inh	Yeast superoxide
COc1cccc(NC(=S)NCc2cccs2)c1	2	-2	-21	0	-1	97
Cc1cc(C(=O)NCC(c2cccs2)N2CCOCC2)ccc1[N+](=O)[O-] (stereo not given)	2	-2	9	-2	1	98
COc1cccc(/C=N/Nc2ncnc(Cl)c2N)c1O	17	1	-82*	-1	-1	82
Cc1cc(-c2ccc(N=Nc3c(S(=O)(=O)O)cc4cc(S(=O)(=O)O)cc(N)c4c3O)c(C)c2)ccc1N=Nc1c(S(=O)(=O)O)cc2cc(S(=O)(=O)O)cc(N)c2c1O	x	32	x	x	66*	90
Cn1c(CNC(=O)OC(C)(C)C)nnc1SCC(=O)N1CCOCC1	4	-3	12	2	0	104
COc1cc(C(=O)NCCC(=O)NC2CCCCC2)cc(OC)c1OC	1	-1	25	4	1	111
CCN(CC)Cc1c(C(=O)N/N=C/c2ccccn2)nnn1-c1nonc1N	17	60*	10	-54*	1	93
O=c1c2c(nc3cc(-c4ccc(F)cc4)[nH]n13)CCCC2	-3	-1	10	3	-1	98
COc1cc(OC)cc(-c2c(-c3cccs3)c3cc(-c4cccc5[nH]ccc45)ccc3n2C)c1	x	-1	x	x	-1	70
CC(NC(=O)C1CCC(C)(C(=O)O)C1(C)C)c1ccccc1 (stereo not given)	-8	-3	-6	1	-2	90
COc1cccc(NC(=O)CN(C)C(=O)CSc2nc(C)cc(C)n2)c1	x	-1	x	x	1	98
Nc1nc(NCCCN2CCOCC2)nc(Nc2cccc(F)c2)c1[N+](=O)[O-]	12	57*	16	-71*	-3	95
NS(=O)(=O)c1ccc(CNC(=O)/C=C/c2ccco2)cc1	-9	-1	14	-1	0	94
CCC(CC)C(=O)N1CC(=O)Nc2ccc(F)cc2C1c1ccc(F)cc1 (stereo not given)	-14	0	23	0	0	102
CN(C)S(=O)(=O)c1ccc(C(=O)Nc2ccn(C)n2)cc1	10	-1	-2	2	0	105
Nc1nn(-c2ccccc2)c2ccc([N+](=O)[O-])cc12	5	-3	-6	-7	1	107
CC(=C/c1ccco1)/C=N/NC(=O)c1nnn(-c2nonc2N)c1CN(C)C	0	59*	17	3	-1	76
Cc1ccc(CCNC(=O)C2CCC(=O)N(Cc3ccccc3F)C2)o1 (stereo not given)	-5	1	3	-8	0	104
Cc1cc(N2C(=O)c3ccc(C(=O)Nc4ccc(O)cc4C(=O)O)cc3C2=O)no1	0	0	2	-1	32*	79
O=C(NCc1ccc(F)cc1)C1CCC(CNc2c(N3CCCCC3)c(=O)c2=O)CC1 (stereo not given)	-14	-5	11	1	0	63*
O=C(COc1nncc2ccccc12)NCCC1=CCCCC1	-2	-2	-77*	-1	0	94
CCC(C)c1ccc(O)c(NC(=O)c2cncc(Br)c2)c1 (stereo not given)	-14	1	-85*	3	-1	101
CCCCCCOc1ccc(N2C(=O)CC(SC(=NCC)NCC)C2=O)cc1 (stereo not given)	19	0	11	2	0	65*
Clc1ccc(Cn2nnc(-c3ccccc3)n2)cc1	2	0	-81*	1	-1	97
Nc1nc(-c2cc(O)ccc2[N+](=O)[O-])cc(-c2ccccc2)c1[N+](=O)[O-]	2	2	3	-2	28*	100
Cc1ccc(Sc2ncccc2C(=O)O)c(C)c1	-1	-8	-88*	-1	-1	101

Compound activity as filed in PubChem BioAssay.
